Test results: ChEMBL document CHEMBL1134834, “Quinoxalinylethylpyridylthioureas (QXPTs) as potent non-nucleoside HIV-1 reverse transcriptase (RT) inhibitors. Further SAR studies and identification of a novel orally bioavailable hydrazine-based antiviral agent” (J Med Chem, 2001)
Each block holds one compound with its values, some of them ahead of it.

How the values were obtained:
[1] = tested on: Murine cell line; assay: (§1) cytotoxicity on 3T3 fibroblasts (3T3F) murine cell line (O.D.=0.131+/-0.014); format: functional; details: Mus musculus, read-out: TC50 (the source's name)
[2] = tested on: CEM-SS; assay: Concentration which produces a 50% survival of HIV-1 infected cells relative to uninfected control CEM-SS cells (in vitro anti-HIV activity); format: functional, cell-based; details: Homo sapiens
Procedure, shortened: (§2)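 CEM-SS T4 lymphocytes infected with wild-type HIV-1. Protection from virus-induced cell death is scored against an AZT-treated positive control run under identical conditions. […] SI = IC50/EC50.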

[3] = tested on: CEM-SS; assay: (§3) Concentration which results in 50% survival of uninfected untreated control CEM-SS cells (cytotoxicity of the compound); format: functional, cell-based; details: Homo sapiens, read-out: IC50 (the source's name)
[4] = tested on: C8166; assay: (§4) Concentration which results in 50% survival of uninfected untreated control C8166 cells (cytotoxicity of the compound); format: functional, cell-based; details: Homo sapiens
Procedure, shortened: (§5)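 Toxicity in uninfected C8166 cells by MTT reduction to formazan, read spectrophotometrically.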

[5] = tested on: Human immunodeficiency virus 1; assay: Concentration which produces a 50% survival of HIV-1 infected cells relative to uninfected control C8166 cells; format: functional, organism-based; details: Human immunodeficiency virus 1, C8166
[6] = tested on: Daudi; assay: cytotoxicity on Daudi Human(DH) cell line (O.D.=0.129+/-0.018); format: functional; details: read-out: TC50 (the source's name)
[7] = species on record: Mus musculus; assay: cytotoxicity on NSO murine cell line (O.D.=0.125+/-0.015); format: functional; details: read-out: TC50 (the source's name)
[8] = target: T1, Human immunodeficiency virus type 1 reverse transcriptase (Human immunodeficiency virus 1, UniProt Q72547); assay: Inhibition of HIV-1 Mutant HIV-1 RT enzymes containing the single amino acid substitution […]
[9] = target: Human immunodeficiency virus type 1 reverse transcriptase (Human immunodeficiency virus 1, UniProt Q72547, V106A); assay: Inhibition of HIV-1 Mutant HIV-1 RT enzymes containing the single amino acid substitution V106A
[10] = target: Human immunodeficiency virus type 1 reverse transcriptase (Human immunodeficiency virus 1, UniProt Q72547, Y181I); assay: Inhibition of HIV-1 Mutant HIV-1 RT enzymes containing the single amino acid substitution Y181I
[11] = target: Human immunodeficiency virus type 1 reverse transcriptase (Human immunodeficiency virus 1, UniProt Q72547, Y188L); assay: Inhibition of HIV-1 Mutant HIV-1 RT enzymes containing the single amino acid substitution Y188L
[12] = target: T1, Human immunodeficiency virus type 1 reverse transcriptase; assay: Inhibition of HIV-1 wild-type RT
[13] = (§6) cytotoxicity on normal human lymphocytes(HL) (O.D.=0.114+/-0.01); format: functional; details: read-out: TC50 (the source's name)
[14] = Selectivity index (IC50/EC50) was determined in C8166 cells; format: functional
[15] = Selectivity index (IC50/EC50) was determined in CEM-SS cells; format: functional
Procedure, shortened: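 CEM-SS (T4 lymphocyte) cells infected with wild-type HIV-1 were scored for protection from virus-induced cell death. […] SI = IC50/EC50. An AZT-treated positive control was run in parallel under identical conditions.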

[16] = target: Human immunodeficiency virus type 1 reverse transcriptase (Human immunodeficiency virus 1, UniProt Q72547, K103N); assay: Inhibition of HIV-1 Mutant HIV-1 RT enzymes containing the single amino acid substitution K103N
[17] = tested on: CEM-SS; assay: as §3; format: cell-based; details: Homo sapiens
[18] = Selectivity index was determined in C8166 cells; format: functional
Procedure, shortened: (§7)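 C8166 CD4+ T-cell line (HTLV-I genome, only tat expressed) acutely infected with lymphocytotropic HIV-1 IIIB. […] Read-out is HIV-p24 antigen in supernatants. AZT positive control was run at the same time. SI = IC50/EC50.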

[19] = Selectivity index was determined in CEM-SS cells; format: functional; procedure, shortened: as §2
[20] = tested on: C8166; assay: as §4; format: cell-based; details: Homo sapiens; procedure, shortened: as §5
[21] = tested on: NIH3T3; assay: as §1; format: functional; details: Mus musculus, read-out: TC50 (the source's name)
[22] = tested on: C8166; assay: Synergistic antiviral activity with AZT (DDI), against HIV-IIIB in C8166 cells; format: functional, cell-based; details: Homo sapiens
Procedure, shortened: (§8)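 C8166 cells infected with HIV-IIIB and treated with compound combined with AZT (or DDI). Combination index calculated by the Chou-Talalay multiple drug effect analysis under both mutually exclusive and mutually nonexclusive assumptions.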

[23] = tested on: C8166; assay: Antiviral activity alone against HIV-IIIB in C8166 cells; format: functional, cell-based; details: Homo sapiens; procedure, shortened: as §7
[24] = tested on: C8166; assay: Synergistic antiviral activity of AZT (DDI) with the compound, against HIV-IIIB in C8166 cells; format: functional, cell-based; details: Homo sapiens; procedure, shortened: as §8
[25] = tested on: Human immunodeficiency virus 1; assay: Inhibition of HIV-1-p24 antigen production in monocyte-macrophages (in vitro anti-HIV-1 activity); format: functional, organism-based
Procedure, shortened: (§9)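 Macrophages from adherent PBMC (10^6/mL, RPMI-1640 with 20% heat-inactivated FCS), 10^5 per well, >95% pure, infected with monocytotropic HTLV-III Ba-L. Antiviral activity read 14 days after infection. […] SI = IC50/EC50. AZT control run in parallel.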

[26] = Selectivity index between IC50 of HIV-1-p24 and EC50 of HIV-1-p24 (IC50/EC50); format: functional; procedure, shortened: as §9
[27] = tested on: Human immunodeficiency virus 1; assay: Inhibition of HIV-1-p24 antigen production in monocyte-macrophages (cytotoxicity of the compound); format: organism-based; procedure, shortened: as §9
[28] = as §6; details: read-out: TC50 (the source's name)
[29] = tested on: NIH3T3; assay: Cytotoxicity against 3T3 fibroblasts (3T3F) murine cell line (O.D.=0.131+/-0.014); format: functional; details: Mus musculus, read-out: TC50 (the source's name)
[30] = tested on: Mus musculus; assay: Area under curve was determined after oral administration in mice; format: ADME, organism-based; details: in vivo
Procedure, shortened: (§10)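 Mice dosed at 20 mg/kg, either subcutaneously or orally; plasma drug level measured by HPLC with an internal standard; n = 3 per point. Cmax and tmax read from the concentration-time curves. Clearance assumes complete subcutaneous absorption. Elimination t1/2, Vd and AUC derived from plasma curves. Relative oral bioavailability computed as oral AUC over subcutaneous AUC.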

[31] = tested on: Mus musculus; assay: Area under curve was determined after subcutaneous administration of a dose of 20 mg/kg in mice; format: ADME, organism-based; set-up: dose 20 mg/kg, route subcutaneous; details: in vivo, sc; procedure, shortened: as §10
[32] = tested on: Mus musculus; assay: Volume distribution was determined after subcutaneous administration of a dose of 20 mg/kg in mice; format: ADME, organism-based; set-up: dose 20 mg/kg, route subcutaneous; details: in vivo, sc; procedure, shortened: as §10
[33] = Half life period was determined after oral administration in mice; format: ADME, organism-based; details: mouse, in vivo; procedure, shortened: as §10
[34] = Half life period was determined after subcutaneous administration of a dose of 20 mg/kg in mice; format: ADME, organism-based; set-up: dose 20 mg/kg, route subcutaneous; details: mouse, in vivo, sc; procedure, shortened: as §10
[35] = Subcutaneous absorption was determined fter subcutaneous administration of a dose of 20 mg/kg in mice; format: ADME, organism-based; set-up: dose 20 mg/kg, route subcutaneous; details: mouse, in vivo, sc; procedure, shortened: as §10
[36] = tested on: C8166; assay: Synergistic antiviral activity with AZT (DDI), against HIV-IIIB in C8166 cells (combination index in association with DDI); format: functional, cell-based; details: Homo sapiens; procedure, shortened: as §8
[37] = tested on: C8166; assay: Concentration which produces a 50% survival of HIV-1 infected cells relative to uninfected control C8166 cell (in vitro anti-HIV activity); format: functional, cell-based; details: Homo sapiens
[38] = tested on: C8166; assay: Synergistic antiviral activity of AZT (DDI) with the compound, against HIV-IIIB in C8166 cells (combination index in association with DDI); format: functional, cell-based; details: Homo sapiens; procedure, shortened: as §8
[39] = tested on: Daudi; assay: Cytotoxicity against Daudi Human(DH) cell line (O.D.=0.129+/-0.018); format: functional; details: read-out: TC50 (the source's name)
[40] = tested on: NSO; assay: (§11) Cytotoxicity against NSO murine cell line (O.D.=0.125+/-0.015); format: functional; details: Mus musculus, read-out: TC50 (the source's name)
[41] = (§12) Cytotoxicity against normal human lymphocytes(HL) (O.D.=0.114+/-0.01); format: functional; details: read-out: TC50 (the source's name)
[42] = Bioavailability was determined after subcutaneous administration of a dose of 20 mg/kg in mice; format: ADME, organism-based; details: mouse, in vivo, po, in the assay text read “oral” for “subcutaneous”; procedure, shortened: as §10
[43] = species on record: Mus musculus; assay: as §11; format: functional; details: read-out: TC50 (the source's name)
[44] = as §12; details: read-out: TC50 (the source's name)

SMILES: O=c1c2cccn2c2ccc(Cl)cc2n1CCNC(=S)Nc1ccc(Br)cn1
- CC50 [1]: 980000 nM
- EC50 [2]: 1.8 nM
- CC50 [3]: > 2000 nM
- IC50 [4]: 7000 nM
- EC50 [5]: 61 nM
- CC50 [6]: 960000 nM
- CC50 [7]: 970000 nM
- Ki [8]: 160 nM
- Ki [9]: 20 nM
- Ki [10]: 240 nM
- Ki [11]: 900 nM
- Ki [12]: 20 nM
- CC50 [13]: 970000 nM
- SI [14]: 123
- SI [15]: >1080
- Ki [16]: 150 nM

SMILES: O=c1c2cccn2c2c(F)cc(F)cc2n1CCNC(=S)Nc1ccc(Br)cn1
- Ki [8]: 100 nM
- Ki [9]: 30 nM
- Ki [10]: 1600 nM
- Ki [11]: 450 nM
- Ki [12]: 22 nM

- Ki [12]: 1900 nM
SMILES: S=C(NNc1nc2ccccc2n2cccc12)Nc1ccc(Br)cn1

SMILES: Cc1cn([C@H]2C[C@H](N=[N+]=[N-])[C@@H](CO)O2)c(=O)[nH]c1=O [ZIDOVUDINE]
- IC50 [17]: > 1000 nM
- EC50 [5]: 400 nM
- SI [18]: >250
- SI [19]: 526
- IC50 [20]: > 100000 nM

SMILES: O=c1c2cccn2c2ccc(F)cc2n1CC/N=C(\S)Nc1ccc(Br)cn1
- CC50 [21]: 20000 nM
- EC50 [2]: 63 nM
- IC50 [17]: > 200000 nM
- EC50 [22]: 57 nM
- IC50 [4]: 15000 nM
- EC50 [23]: 66 nM
- EC50 [5]: 32 nM
- EC50 [24]: 85 nM
- CC50 [6]: 19000 nM
- EC50 [25]: 4 nM
- CC50 [7]: 20000 nM
- Ki [8]: 700 nM
- Ki [9]: 40 nM
- Ki [10]: 1000 nM
- Ki [11]: 1200 nM
- Ki [12]: 29 nM
- SI [26]: 12200
- SI [14]: 468
- IC50 [27]: 49000 nM
- CC50 [28]: 20000 nM
- SI [15]: >3170
- Ki [16]: 650 nM

SMILES: O=C(NNc1nc2ccccc2n2cccc12)c1cnccn1
- CC50 [29]: 880000 nM
- AUC [30]: 21.7 nM hr-1 ml-1
- AUC [31]: 48.7 nM hr-1 ml-1
- Vd [32]: 3 L/kg
- half-life [33]: 1.4 h
- half-life [34]: 1.5 h
- Tmax [35]: 2 h
- EC50 [36]: 140 nM
- IC50 [4]: 18000 nM
- EC50 [23]: 450 nM
- EC50 [37]: 400 nM
- EC50 [38]: 98 nM
- CC50 [39]: 860000 nM
- EC50 [25]: 200 nM
- CC50 [40]: 870000 nM
- Ki [8]: 300 nM
- Ki [9]: 800 nM
- Ki [10]: 2500 nM
- Ki [11]: 1800 nM
- Ki [12]: 190 nM
- IC50 [27]: 25000 nM
- CC50 [41]: 870000 nM
- bioavailability [42]: 45%

SMILES: O=c1n(CCNC(=S)Nc2ccc(Br)cn2)c2ccccc2c2ccnn12
- Ki [8]: 100 nM
- Ki [9]: 330 nM
- Ki [10]: 520 nM
- Ki [11]: 400 nM
- Ki [12]: 15 nM
- Ki [16]: 21 nM

SMILES: O=c1c2cccn2c2ccccc2n1CCNC(=S)Nc1ccc(Br)cn1
- CC50 [29]: 800000 nM
- EC50 [5]: 380 nM
- CC50 [39]: 800000 nM
- CC50 [43]: 800000 nM
- Ki [8]: 105 nM
- Ki [9]: 112 nM
- Ki [10]: 4000 nM
- Ki [11]: 2500 nM
- Ki [12]: 58 nM
- CC50 [44]: 800000 nM
- IC50 [20]: 17000 nM
- Ki [16]: 100 nM
